For nine molecules, Ki results are on record in ChEMBL document CHEMBL1157673, “Synthesis and in vitro evaluation of fluorinated diphenyloxide derivatives and sulfur analogs as serotonin transporter ligands” (Bioorg Med Chem, 2010).

SMILES strings stand for the structures. Where only a bound is given, the exact number is not on record here.

Experiment [1] deals with Sodium-dependent serotonin transporter (Homo sapiens, UniProt P31645). Put plainly: Displacement of [3H]citalopram from human cloned SERT expressed in HEK293 cells. The experiment is classed as cell-based. The procedure, abridged:
(§1)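 Each compound was first tested at 100 nM against tritiated radioligand binding. A Ki was determined only where that concentration inhibited at least 50% of specific binding (IC50 <100 nM).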

Experiment [2] deals with Sodium-dependent noradrenaline transporter (Homo sapiens, UniProt P23975). The experiment is described as follows: Displacement of [3H]nisoxetine from human cloned NET expressed in HEK293 cells. Type of experiment: cell-based. The essentials:
as §1

Experiment [3] has as its target T1, Sodium-dependent dopamine transporter (Homo sapiens, UniProt Q01959). Put plainly: Displacement of [3H]WIN-35428 from human cloned DAT expressed in HEK293 cells. The experiment is classed as cell-based. Particulars: in the assay text read “[3H]GBR12935” for “[3H]WIN-35428”. The procedure, abridged: as §1
Experiment [4] concerns the target T1, Sodium-dependent dopamine transporter. The experiment is described as follows: Displacement of [3H]GBR12935 from human cloned DAT expressed in HEK293 cells. For orientation: Displacement assays read how much labelled ligand stays bound in the presence of the test substance.

Chain of Sodium-dependent serotonin transporter (P31645 whole entry): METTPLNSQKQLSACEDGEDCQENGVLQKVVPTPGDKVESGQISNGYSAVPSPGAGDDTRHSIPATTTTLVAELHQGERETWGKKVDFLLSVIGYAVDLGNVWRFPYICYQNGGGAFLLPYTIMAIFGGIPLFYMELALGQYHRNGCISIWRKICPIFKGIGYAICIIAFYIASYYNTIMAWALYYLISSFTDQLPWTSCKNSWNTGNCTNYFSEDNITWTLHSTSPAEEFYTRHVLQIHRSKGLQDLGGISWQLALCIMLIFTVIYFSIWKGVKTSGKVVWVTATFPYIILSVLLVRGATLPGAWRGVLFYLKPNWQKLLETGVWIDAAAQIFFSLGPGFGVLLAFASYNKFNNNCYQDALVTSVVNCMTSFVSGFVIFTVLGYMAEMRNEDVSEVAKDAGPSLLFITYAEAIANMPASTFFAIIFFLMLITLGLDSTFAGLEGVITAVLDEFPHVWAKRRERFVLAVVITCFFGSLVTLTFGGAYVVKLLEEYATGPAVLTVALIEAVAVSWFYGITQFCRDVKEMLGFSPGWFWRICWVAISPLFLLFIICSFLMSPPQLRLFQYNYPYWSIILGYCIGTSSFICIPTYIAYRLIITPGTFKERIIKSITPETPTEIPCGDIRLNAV
T1 sequence (Q01959 whole entry): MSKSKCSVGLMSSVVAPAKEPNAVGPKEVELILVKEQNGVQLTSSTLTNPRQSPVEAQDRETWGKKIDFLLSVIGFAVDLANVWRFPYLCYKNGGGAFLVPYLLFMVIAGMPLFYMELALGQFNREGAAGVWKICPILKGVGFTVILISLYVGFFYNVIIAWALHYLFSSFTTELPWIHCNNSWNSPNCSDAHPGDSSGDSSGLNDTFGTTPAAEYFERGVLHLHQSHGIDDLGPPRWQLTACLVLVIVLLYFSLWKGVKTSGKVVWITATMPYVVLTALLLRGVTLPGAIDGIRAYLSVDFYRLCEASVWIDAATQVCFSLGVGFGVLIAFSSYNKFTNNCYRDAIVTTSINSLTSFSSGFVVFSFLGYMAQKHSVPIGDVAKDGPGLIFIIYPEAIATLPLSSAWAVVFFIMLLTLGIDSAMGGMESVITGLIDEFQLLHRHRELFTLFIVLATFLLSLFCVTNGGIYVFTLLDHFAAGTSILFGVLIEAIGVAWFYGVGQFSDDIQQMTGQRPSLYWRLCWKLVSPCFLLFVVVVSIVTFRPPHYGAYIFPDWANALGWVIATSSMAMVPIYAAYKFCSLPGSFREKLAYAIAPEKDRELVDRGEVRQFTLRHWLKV
Chain of Sodium-dependent noradrenaline transporter (P23975 whole entry): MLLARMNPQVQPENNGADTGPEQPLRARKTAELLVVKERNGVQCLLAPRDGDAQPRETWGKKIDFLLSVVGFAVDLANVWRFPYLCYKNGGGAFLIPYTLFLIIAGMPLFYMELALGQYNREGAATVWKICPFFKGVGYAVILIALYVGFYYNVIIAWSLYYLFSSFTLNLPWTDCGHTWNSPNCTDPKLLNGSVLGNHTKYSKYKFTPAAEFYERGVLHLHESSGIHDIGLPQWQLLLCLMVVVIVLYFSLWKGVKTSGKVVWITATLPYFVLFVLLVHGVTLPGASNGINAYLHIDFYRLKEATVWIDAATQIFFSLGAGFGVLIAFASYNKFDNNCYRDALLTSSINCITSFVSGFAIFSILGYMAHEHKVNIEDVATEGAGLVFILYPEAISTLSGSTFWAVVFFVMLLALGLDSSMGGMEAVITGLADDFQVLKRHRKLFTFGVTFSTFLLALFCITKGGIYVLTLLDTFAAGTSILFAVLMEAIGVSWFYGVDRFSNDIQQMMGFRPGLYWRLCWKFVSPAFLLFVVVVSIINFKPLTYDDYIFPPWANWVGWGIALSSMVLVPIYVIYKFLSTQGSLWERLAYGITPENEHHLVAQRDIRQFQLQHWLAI

`Cc1ccc(Oc2ccc(OCCF)cc2CN(C)C)c(N)c1`: the inhibition constant (Ki) (as a rule, the equilibrium dissociation constant of an inhibitor or competing ligand from its target) is 401 nM in experiment [1], 667 nM in experiment [2] and 4190 nM in experiment [3].
Consider `Cc1ccc(Oc2ccc(OCCCCF)cc2CN(C)C)c(N)c1`, for which the results for the Ki in experiment [1], in experiment [2] and in experiment [4] were 12 nM, 406 nM and 3600 nM, respectively.
As for `Cc1ccc(Oc2cc(F)ccc2CN(C)C)c(N)c1`, the figures for the Ki in experiment [1], in experiment [2] and in experiment [3] were 7 nM, 503 nM and 960 nM, respectively.
The like results for `Cc1ccc(Oc2cc(OCCCF)ccc2CN(C)C)c(N)c1` were, in that order, 445 nM, greater than 500 nM and greater than 1000 nM.
The like results for `Cc1ccc(Oc2cc(OCCF)ccc2CN(C)C)c(N)c1` were, in that order, 519 nM, 8850 nM and 726 nM.
In the case of `Cc1ccc(Oc2ccc(F)cc2CN(C)C)c(N)c1`, the inhibitory constant (Ki) in experiment [1] is 8 nM; in experiment [2], 1240 nM; in experiment [4], 503 nM.
`CN(C)Cc1ccccc1Oc1ccc(I)cc1N` had a Ki in experiment [1] of 0.171 nM. In other words, the sub-nanomolar range.
On to `Cc1ccc(Oc2ccc(OCCCF)cc2CN(C)C)c(N)c1`, for which the inhibition constant (Ki) was determined as 7 nM in experiment [1], 632 nM in experiment [2] and 6980 nM in experiment [3].
With `Cc1ccc(Sc2cc(F)ccc2CN(C)C)c(N)c1`, the figures for the inhibition constant Ki in experiment [1], in experiment [2] and in experiment [3] were 13 nM, 1200 nM and 1220 nM, respectively.
